Screening results (PubChem BioAssay)
procasp7 counter = activates human procaspase-7, counter-screen for procaspase-3 activators; hit rate 0.093% among 330,000; activation, % at 8.5 µM; recombinant procaspase-7, Ac-DEVD-pNA absorbance 405 nm; D23A/D198A/D206A triple mutant, cannot self-cleave; scale: DMSO 0, 5 µM enzyme 100;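 active means percent activation above the screen-wide mean plus 3 SD, cut at about 25% in these data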
Target sequence (P55210 whole entry D23A/D198A/D206A): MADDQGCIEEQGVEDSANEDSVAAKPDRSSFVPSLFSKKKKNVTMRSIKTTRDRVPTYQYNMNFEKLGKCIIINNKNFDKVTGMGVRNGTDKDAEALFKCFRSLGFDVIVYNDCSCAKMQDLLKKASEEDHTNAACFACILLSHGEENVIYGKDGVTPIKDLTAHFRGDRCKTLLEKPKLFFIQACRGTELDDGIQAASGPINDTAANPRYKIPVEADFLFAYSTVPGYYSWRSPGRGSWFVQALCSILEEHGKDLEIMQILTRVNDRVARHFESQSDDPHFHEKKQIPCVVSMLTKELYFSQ
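signal = Epi-absorbance of released pNA at 405 nm, two timepoints | assay system = Uncleavable procaspase-7 mutant enzyme | reagent = Ac-DEVD-pNA substrate, 400 µM as added | times = 1 h enzyme–compound preincubation and 2 h substrate reaction, both 25 °C | benchmarks = low DMSO alone, high DMSO plus 5 µM PC-7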
proCasp3 act = activators of human procaspase-3 | P42574 | recombinant procaspase-3 D3A, Ac-DEVD-pNA absorbance 405 nm | activation, % at 8.5 µM | hit rate 0.11% among 330,000;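 active means activation above the mean of all tested compounds plus 3 SD, cut at about 21% in these data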;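 further: 0% = DMSO alone and 100% = DMSO wells spiked with extra 5 µM PC-3 D3A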
Target sequence (P42574 whole entry D9A/D28A/D175A): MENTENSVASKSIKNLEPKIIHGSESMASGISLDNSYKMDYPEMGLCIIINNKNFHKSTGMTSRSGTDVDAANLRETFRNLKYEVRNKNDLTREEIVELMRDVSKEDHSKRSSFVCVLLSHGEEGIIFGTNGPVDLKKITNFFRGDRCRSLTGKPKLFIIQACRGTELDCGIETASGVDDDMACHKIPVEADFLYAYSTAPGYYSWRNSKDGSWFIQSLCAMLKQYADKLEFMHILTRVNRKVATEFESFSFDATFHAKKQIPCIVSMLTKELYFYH
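Assay system – Procaspase-3 D3A mutant · Benchmarks – DMSO low control, extra-enzyme high control · Technique – 405 nm absorbance of p-nitroaniline, reads at 0 and 120 min · Doses – 8.5 µM nominal · Measure – % activation between DMSO and enzyme-spiked controls · Also added – Ac-DEVD-pNA chromogenic peptide substrate · Schedule – 1 h compound preincubation, 2 h substrate hydrolysis at 25 °C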
GAA850 FXN act = increases GAA850 frataxin promoter reporter activity | HEK293 lucGAA850 FXN promoter luciferase reporter, 24 h; percent of 10 µM SAHA response | activation, % at 6 µM | hit rate 0.56% among 360,000 | AID 540364;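 active means activation above the average of all compounds screened plus 3 SD, cutoff fixed separately per campaign, cut at about 7.5% in these data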;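 further: 0% = DMSO wells and 100% = 10 µM SAHA wells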
GAA30 FXN cntr = counter-screen for GAA850 frataxin promoter activators: GAA30 promoter activation. shares compounds with GAA850 FXN act. HEK293 lucGAA30 FXN promoter luciferase, 24 h; DMSO = 0%, 5 µM ipriflavone = 100%. hit rate 66% among 1,900. activation, % at 6 µM;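 active means mean activation above the mean of solvent-only control wells plus 3 SD, cut at about 22% in these data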;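 further: counterscreen of GAA850 promoter hits where activity marks nonselective or luminescence artifacts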
GAA850 confirm = confirmation of GAA850 frataxin (FXN) promoter activators | shares compounds with GAA850 FXN act | HEK293 lucGAA850 FXN promoter luciferase reporter, 24 h; 100% = activation by SAHA | activation, % at 6 µM | hit rate 86% among 1,900 | AID 588351;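 active means mean activation above a set limit taken from the primary screen, cut at about 8% in these data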;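 further: 0% = DMSO wells and 100% = 10 µM SAHA wells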
Numbers without * were called inactive; / = no result shown. In the library only some 0.7% were active in any assay of this set; here they are far more common.

SMILES	procasp7 counter	proCasp3 act	GAA850 FXN act	GAA30 FXN cntr	GAA850 confirm
O=C(Nc1ccc(S(=O)(=O)Nc2cnc3ccccc3n2)cc1)c1ccccc1Br	6	-1	0	/	/
CC1CCN(S(=O)(=O)c2ccc3c(ccn3CCC(=O)N3CCCCC3)c2)CC1	0	8	1	/	/
OCC1OC(n2cnc3c(NC4CCCC4)ncnc32)C(O)C1O (stereo unspecified)	-10	-2	12*	39*	20*
O=C(NCCc1ccccc1Cl)c1cc(COc2ccc(F)cc2F)on1	-4	-5	1	/	/
Nc1nc(N)nc(-c2ccc(Oc3ccccc3)cc2)n1	1	0	11*	27*	14*
N#C/C(=C\N1CCCCC1)S(=O)(=O)c1ccc(Cl)cc1	-3	0	-1	/	/
COc1ccc(C(CNC(=O)CCNS(=O)(=O)c2ccccc2C(F)(F)F)N2CCOCC2)cc1 (stereo unspecified)	/	/	2	/	/
O=C1C=CC(O)C2(CO)OC12 (stereo unspecified)	/	/	12*	-1	12*
Clc1ccc(-c2noc(CSc3nnc(Cc4cccs4)n3-c3ccccc3)n2)cc1	10	4	15*	6	4
O=C(Cn1ncc2c3ccccc3n(Cc3ccccc3)c2c1=O)N1CCN(c2ncccn2)CC1	5	6	-3	/	/
CCn1nc(C)cc1-c1nnc(Sc2ncc([N+](=O)[O-])s2)n1C	-27	-24	-9	/	/
Cc1cccc(N(C(=O)Cc2cccs2)C(C(=O)NC2CCCC2)c2ccncc2)c1 (stereo unspecified)	-11	2	3	/	/
CCCCCCOc1ccc(/C(C)=N/NC2=NCCN2)cc1[N+](=O)[O-]	15	-3	7.8*	28*	17*
Cc1ccc(-c2noc(C3CCCN(C(=O)c4ccccc4Br)C3)n2)o1 (stereo unspecified)	1	5	2	/	/
CCn1c(=O)c2c(nc3n2CCCN3c2cccc(C)c2)n(C)c1=O	-2	6	-1	/	/
CCOC(=O)C1CCN(C(=O)CCc2c(C)nc3cc(-c4ccccc4)nn3c2C)CC1	-5	-6	-8	/	/
Fc1cccc(/C=N/Nc2ncnc3nc[nH]c23)c1	7	3	10*	113*	49*
COc1ccc(C(=O)/C=C/C(=O)N(CC(=O)NC2CCCCC2)Cc2ccccc2)c(O)c1	/	/	7.6*	-88	-23
CCOC(=O)c1c(CSc2ccccc2)oc2cc(Br)c(O)c(CN(C)C)c12	5	3	8.2*	21	9.7*
Cc1sc2nc3c4ccccc4c(NCc4ccco4)nn3c(=O)c2c1C	-26	-22	10*	105*	30*
Cc1cc(Nc2ccccc2)nc(NCc2ccccc2)n1	-4	5	1	/	/
COc1ccc(NC(=O)c2oc3ccccc3c2NC(=O)C2CCCO2)cc1OC (stereo unspecified)	10	-3	3	/	/
Cc1c(C(=O)N2CCC3(CC2)CC(=O)c2ccccc2O3)cccc1[N+](=O)[O-]	14	-4	0	/	/
COc1ccc(-c2csc(-c3cccnc3)n2)cc1C	5	-4	9.5*	88*	32*
CCc1ccc(C(O)c2ncc(-c3ccccc3F)[nH]2)cc1 (stereo unspecified)	/	/	0	/	/
SMILES	procasp7 counter	proCasp3 act	GAA850 FXN act	GAA30 FXN cntr	GAA850 confirm
Oc1ccc(-c2csc(-c3c[nH]c4ccccc34)n2)c(O)c1	3	1	8.1*	88*	41*
Oc1ccc(-c2csc(Nc3ccccn3)n2)cc1O	-25	-17	13*	96*	56*
Cc1cc(S(=O)(=O)Nc2ccc(C(=O)NCCCN3CCCC3=O)cc2)ccc1F	10	2	0	/	/
Cc1nn2c(nc(N3CCCCC3)c3ccccc32)c1C=O	5	1	9.5*	-3	12*
CC(C)OC(=O)CC(=O)CSc1nc2c(cc1C#N)CCCC2	10	4	5	/	/
CC(=O)Nc1ccc(N/C=C/C(=O)c2ccc(C)o2)cc1	-1	1	8.9*	95*	30*
CCN(CC)CCNC(=O)C(=O)NCC1OCCN1S(=O)(=O)c1cccs1 (stereo unspecified)	14	0	0	/	/
O=C(NCc1ccco1)c1ccc(Cn2c(=O)c3sccc3n(Cc3cccc(F)c3)c2=O)cc1	-4	-3	18*	25*	13*
O=C(NC1CC2CCCC(C1)N2C(=S)NCCc1ccccc1)C1CC1 (stereo unspecified)	13	1	1	/	/
Nc1ccc(Oc2ccc3nc(-c4ccccc4)c(-c4ccccc4)nc3c2)cc1	-8	-8	0	/	/
CC(=O)c1c(C(=O)O)[nH]c(C(=O)O)c1C	3	2	0	/	/
Cc1cc(C(=O)CSc2n[nH]c(N)n2)c(C)n1-c1ccccc1	-1	-1	8.9*	101*	28*
CCn1c(CC(=O)Nc2ccc(F)cc2)nnc1SCC(=O)NC1CCCC1	5	2	0	/	/
COc1ccc(-c2cc(=O)c3c(O)cc(O)cc3o2)cc1	-8	4	0	/	/
CC1CCCN(C(=O)COC(=O)c2cccc(NS(=O)(=O)c3ccccc3)c2)C1 (stereo unspecified)	6	0	0	/	/
O=C(COc1ccc(Cl)cc1)NNC(=O)c1cccnc1	-2	-5	3	/	/
C=CCn1c(SCC(=O)Nc2ccc(F)cc2)nc2ccccc2c1=O	3	2	1	/	/
O=C(Cn1cc(SCc2ccccc2Cl)c2ccccc21)N1CCOCC1	1	2	9.9*	133*	43*
COc1ccc(NC(=O)CSc2nc3ccccc3nc2N2CCCC2)cc1	1	2	2	/	/
CCOC(=O)CNC(=S)N(Cc1ccccc1F)C1CCCCC1	-1	1	2	/	/
CN(C)CCNC(=O)c1cccc2nc3cccc(F)c3nc12	/	/	25*	-3	142*
CN(C)c1ncnc2sc(-c3ccccc3)cc12	1	2	9.0*	46*	18*
COC(=O)C1C(c2ccc(N(C)C)cc2)C(C(=O)OC)S(=O)(=O)CS1(=O)=O (stereo unspecified)	-6	5	0	/	/
